The values below come from ChEMBL document CHEMBL4706565, “Anti-glioma effects of 2-aminothiophene-3-carboxamide derivatives, ANO1 channel blockers” (Eur J Med Chem, 2020).

Calls of active or inactive are those of the source. No cut-off for these calls is given here.

The test system of experiment [1] is U-251. Briefly: Inhibition of cell invasion in human U251 cells at 10 uM incubated for 48 hrs by Boyden chamber method. It counts as functional. An outline of the steps: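 Boyden chamber invasion: U251 cells serum-starved 24 h, then 2.5×10^5 cells seeded in 8-μm ECMatrix-coated transwells. Treated with compound at 1 or 10 μM for 48 h at 37 °C. Invasion ratio from relative fluorescence.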

The target in experiment [2] is T1, Anoctamin-1 (Homo sapiens) (UniProt Q5XXA6).
T1 sequence (whole entry): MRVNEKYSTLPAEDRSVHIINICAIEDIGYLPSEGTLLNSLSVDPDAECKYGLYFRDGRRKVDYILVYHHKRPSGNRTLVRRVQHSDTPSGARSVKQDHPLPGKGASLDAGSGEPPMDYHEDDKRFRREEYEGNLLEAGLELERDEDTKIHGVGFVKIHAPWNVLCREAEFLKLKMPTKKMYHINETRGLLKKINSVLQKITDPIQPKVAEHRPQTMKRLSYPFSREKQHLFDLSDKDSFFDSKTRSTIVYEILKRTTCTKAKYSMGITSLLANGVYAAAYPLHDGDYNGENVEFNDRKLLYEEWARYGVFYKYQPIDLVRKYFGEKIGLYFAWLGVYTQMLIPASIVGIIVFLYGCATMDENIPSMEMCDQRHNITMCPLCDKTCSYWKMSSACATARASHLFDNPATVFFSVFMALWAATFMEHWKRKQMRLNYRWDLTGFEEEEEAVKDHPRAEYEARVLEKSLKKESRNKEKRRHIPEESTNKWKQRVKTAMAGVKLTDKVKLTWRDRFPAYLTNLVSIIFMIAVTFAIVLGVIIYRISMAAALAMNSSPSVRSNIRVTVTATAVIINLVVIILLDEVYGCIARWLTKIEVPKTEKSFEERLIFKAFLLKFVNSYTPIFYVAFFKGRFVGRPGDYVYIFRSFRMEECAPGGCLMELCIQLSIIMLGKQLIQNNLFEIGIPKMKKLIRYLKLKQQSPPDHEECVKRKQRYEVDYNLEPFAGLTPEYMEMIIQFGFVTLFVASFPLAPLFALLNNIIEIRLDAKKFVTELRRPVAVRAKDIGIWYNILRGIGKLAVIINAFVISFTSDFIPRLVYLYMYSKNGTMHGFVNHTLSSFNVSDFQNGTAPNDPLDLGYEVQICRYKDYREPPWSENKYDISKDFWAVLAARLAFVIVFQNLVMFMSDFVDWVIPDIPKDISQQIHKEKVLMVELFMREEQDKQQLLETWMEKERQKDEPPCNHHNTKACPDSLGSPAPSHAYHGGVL
In words: Induction of ANO1 degradation in human U251 cells at 10 uM preincubated with compound for 6 hrs followed by treatment with proteasome inhibitor, MG132 for 18 hrs by western blot analysis. In kind it is cell-based. Conditions: U-251, time 24.0 hrs. An outline of the steps: (§1)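 U251 cells (5×10^5) treated with 10 μM inhibitor for 24 h. Alternatively, treated 6 h with 10 μM inhibitor, then MG132 (20 μM, a proteasome inhibitor) for a further 18 h. NP40 lysates immunoblotted for ANO1, β-actin as loading control; band densitometry.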
A general note: In western blotting, separated proteins are transferred to a membrane and probed.

For experiment [3], the system named is U-251. In words: Antiproliferative activity against human U251 cells overexpressing ANO1 assessed as reduction in cell viability measured after 72 hrs by Celltiter-glo assay. In kind it is functional. An outline of the steps: (§2)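 5.0×10^3 cells/well seeded, overnight, then compounds added as 1:4 serial dilutions in DMSO; viability read after 72 h with CellTiter-Glo luminescence. GI50 from fitted dose-response curves; triplicate wells, SD from three independent experiments. DMEM for U251 and U138, MEM for U87MG, both with 10% FBS and pen/strep, 37 °C, 5% CO2.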
(In ATP-based viability assays light output follows the ATP content of the culture.)

The test system of experiment [4] is U-87 MG. In words: Antiproliferative activity against human U87MG cells overexpressing ANO1 assessed as reduction in cell viability measured after 72 hrs by Celltiter-glo assay. It counts as functional, U-87MG ATCC. An outline of the steps: as §2
For experiment [5], the system named is U-251. Briefly: Inhibition of colony formation in human U251 cells at 10 uM incubated for 14 days by crystal violet dye based assay. It counts as functional. Conditions: U-251, 336 h, time 14 day. An outline of the steps:
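Colonies stained 24 h with crystal violet in methanol/formaldehyde/PBS, washed, extracted with 10% acetic acid and read at A570 nm. Compared against DMSO control.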

Experiment [6] has as its system U-251. Briefly: Inhibition of colony formation in human U251 cells at 3 uM incubated for 14 days by crystal violet dye based assay. In kind it is functional, cell-based. Conditions: time 14.0 day. An outline of the steps:
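U251 cells, 1.0×10^3 per well, treated with compound (1, 3 or 10 μM) for 2 weeks at 37 °C, 5% CO2. Colonies stained 24 h with crystal violet in methanol/formaldehyde/PBS, washed, extracted with 10% acetic acid and read at A570 nm. Compared against DMSO control.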

Experiment [7] has as its target T1, Anoctamin-1 (Homo sapiens). Briefly: Induction of ANO1 degradation in human U251 cells at 10 uM incubated for 24 hrs by western blot analysis. Conditions: U-251. It counts as cell-based. In short, it runs like this:
as §1

What is called inhibition is the share of the control response that was lost under treatment. Usually GI50 stands for the concentration at which growth is held to half of that of the control. Regarding `CC(C)(C)C(=O)Nc1sc2c(c1C(N)=O)CCC(C(C)(C)C)C2` (centres undefined), the inhibition at 10 µM in experiment [1] is 90%; in experiment [5], 96.6%. In addition, the outcome in experiment [2] was inactive. Further, the figures for the GI50 in experiment [3] and in experiment [4] were 12.6 µM and 31.5 µM, respectively. Also, the inhibition result in experiment [6] was “Active”. The outcome in experiment [7] was Active.
On to `NC(=O)c1c(NC(=S)NC(=O)c2ccc(Cl)cc2)sc2c1CCC2`, for which the inhibition result in experiment [1] and in experiment [6] was “Active” each time. Further, the outcome in experiment [2] was inactive. The GI50 was 12 µM in experiment [3] and 23.8 µM in experiment [4]. Also, in experiment [5], the inhibition at 10 µM came out at 96.4%. Besides, the result in experiment [7] was Active.
